Screens: PubChem, several laboratories
In the library only some 1.2% were active in any assay of this set; here they are far more common.
CSN deneddyl inh = blocks human CSN-mediated cullin deneddylation; hit rate 0.38% among 360,000; inhibition, % at 12.5 µM; Q92905; Purified CSN, SCF-Nedd8-OG deneddylation, fluorescence polarization;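 active = pattern-corrected inhibition above about 35%, with an unprinted fluorescence ratio check between 0.5 and 1.5, limit read from the data, passing the limit was not always enough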;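 also: 0% = enzyme with substrate and 100% = substrate without enzyme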
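Assay system: purified human Csn5 enzyme expressed in HEK293T cells; Input: 0.24 nM Csn5 enzyme, final concentration; Reagent: 10 nM SCFSkp2-Nedd8OG; Compound dosing: 12.5 µM single point; Times: reaction 90 min, room temperature; Technique: fluorescence polarization readout.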
TPT1 inhibitor = C. albicans TPT1 enzyme inhibition; recombinant caTPT1, FP RNA substrate dephosphorylation; inhibition, % at 5 µM; hit rate 0.81% among 300,000;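 active = inhibition above the mean of all tested compounds plus 3 SD, set per screening campaign, cut at about 24% in these data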;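 also: plate controls were DMSO alone for no effect and ferristatin control at 100 nM for full effect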
Rtt109 Vps75 = inhibitors of Candida albicans Rtt109/Vps75 histone acetyltransferase. purified Rtt109/Vps75, ThioGlo CoA-SH fluorescence, 4 h. hit rate 0.16% among 330,000. AID 540336. Q5AAJ8. inhibition, % at 34.9 µM;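 active = inhibition of at least 50% in every replicate; inconclusive = best replicate reaches 50% inhibition but some replicates fall short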
HNF4A DNA FP = change in binding of human HNF4 alpha to DNA | P41235 | hit rate 0.3% among 360,000 | HNF4a-FITC DNA binding, fluorescence polarization, 1 h | AID 1224865 | activity change, % at 10 µM; in the data active = activity change above about 30%, passing the limit was not always enough
caTPT1 confirm = confirmation of Candida albicans TPT1 inhibitors; shares compounds with TPT1 inhibitor; recombinant caTPT1, fluorescence polarization, RNase T1 coupled; inhibition, % at 5 µM; hit rate 74% among 2,400;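 active = inhibition above the primary screen limit, the mean inhibition of all tested compounds plus 3 SD, cut at about 25% in these data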
RNase T1 counter = counter-screen for TPT1 inhibitors: inhibitors of Aspergillus oryzae RNase T1; inhibition, % at 5 µM; RNase T1 cleavage, fluorescence polarization, 1536-well; hit rate 83% among 2,400; shares compounds with TPT1 inhibitor;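 active = inhibition above the solvent-only control well mean plus 3 SD, limit set per screening run, cut at about 23% in these data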;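 also: plate controls were DMSO wells with enzyme for no effect and wells without RNase T1 for full effect; inhibitors block cleavage so intact labeled substrate keeps polarization high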
Target sequence (P00651 whole entry, looked up): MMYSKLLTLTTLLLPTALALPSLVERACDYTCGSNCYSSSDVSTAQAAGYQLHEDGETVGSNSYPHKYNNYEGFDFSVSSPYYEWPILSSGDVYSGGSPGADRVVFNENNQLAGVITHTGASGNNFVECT
Active calls of the source: *; i = inactive; ? = inconclusive; nt = not tested or not shown.

SMILES	CSN deneddyl inh	TPT1 inhibitor	Rtt109 Vps75	HNF4A DNA FP	caTPT1 confirm	RNase T1 counter
Cc1ccc(C(=O)CSc2nn3c(=O)c(C(C)(C)C)nnc3s2)cc1	5	32*	1	-4	3	6
O=C(N/N=C/c1ccc(Cl)cc1Cl)c1cccc(N2CCCC2=O)c1	1	-3	15	1	nt	nt
O=C1CCCCC1C(O)c1ccc(Cl)cc1 (centres undefined)	nt	82*	nt	nt	1	3
Cc1ccc(C2NC(=O)c3c(sc4c3CCN(C)C4)N2)o1 (centres undefined)	23	0	5	-10	nt	nt
Cc1oc(C)c2c(=O)ccc3c(c12)OC(N)=C(C#N)C3c1ccc(F)cc1 (centres undefined)	27	31*	-6	18	17	28*
CCOC(=O)c1sc2ncc([N+](=O)[O-])cc2c1N	-5	-6	9	0	nt	nt
O=C(NCCN1CCOCC1)c1cccc2c1C(=O)c1ccc(N3CCCC3)cc1S2(=O)=O	35	nt	-2	68	nt	nt
O=C(NC12CC3CC(CC(C3)C1)C2)c1cc(F)c(F)c(F)c1F	0	44*	-10	0	-4	-3
CCCCCCCCNC(=O)c1ccc(C)cc1	nt	37*	nt	nt	13	20
CC1C/C(=C/c2ccco2)C(=O)/C(=C/c2ccco2)C1 (centres undefined)	nt	61*	nt	nt	62*	71*
COc1ccccc1C(=O)NC(=O)COC(=O)CNC(=O)c1ccc(Cl)cc1Cl	1	-2	-15	-2	nt	nt
O=C(Nc1ccccc1)NC1CCN(Cc2ccccc2)CC1	3	30*	nt	2	2	7
O=S(=O)(c1ccc(NC(=S)N/N=C/c2c3ccccc3cc3ccccc23)cc1)N1CCOCC1	3	73*	-6	28	99*	104*
COc1ccc(N(CC(=O)N/N=C/c2ccc(-c3ccc([N+](=O)[O-])cc3)o2)S(=O)(=O)c2ccc(C)cc2)cc1	28	5	-4	35	nt	nt
Cc1nn(-c2ncc(C(F)(F)F)cc2Cl)c(=O)n1-c1c(F)cccc1F	-1	32*	4	-1	3	2
CN(C)CCCn1c(N)c(C#N)c2nc3ccccc3nc21	20	26*	i	91	30*	43*
COc1cc(C(=O)OCC(=O)Nc2ccccc2C(=O)NC2CC2)c([N+](=O)[O-])cc1OC	1	nt	1	3	nt	nt
CSc1ccccc1N=CC1=C(O)CC(C)(C)CC1=O	0	-3	1	4	nt	nt
CCOC(=O)c1sc2nc(C)nc(NCc3ccccc3OC)c2c1C	-4	-2	-3	0	nt	nt
Cc1ccc(/C(C#N)=C\c2ccc(N3CCOCC3)o2)cc1	27	121*	-12	80*	154*	147*
Cc1ccc(NS(=O)(=O)c2ccc3[nH]c(=O)[nH]c3c2)c(C)c1	1	-3	-4	-2	nt	nt
Cc1cccc(C)c1NC(=O)CN(C)C(=O)C1=COCCO1	-1	nt	-3	0	nt	nt
COc1cccc(-c2nn(C)c3sc(C(=O)NCCCN(C)Cc4ccccc4)cc23)c1	1	-5	17	1	nt	nt
O=C(N/C(=C\c1cccc(Br)c1)C(=O)N1CCOCC1)c1ccco1	0	-5	10	-3	nt	nt
COc1ccccc1C1CC(c2ccccc2)=NN1S(=O)(=O)c1ccccc1 (centres undefined)	0	-2	3	1	nt	nt
CC(C)=C[C@H]1C[C@H](C)[C@H]2CC[C@H](C)c3c(O)c(O[C@H]4OC[C@H](O)[C@@H](O)[C@@H]4O)c(C)c1c32	6	nt	nt	2	nt	nt
CSc1ccc(S(=O)(=O)NCC(=O)OCC(=O)N(C)Cc2ccccc2)cc1[N+](=O)[O-]	-2	-7	-2	-2	nt	nt
